Laboratory results published in ChEMBL document CHEMBL4152206, “Design, synthesis, cytotoxicity and mechanism of novel dihydroartemisinin-coumarin hybrids as potential anti-cancer agents” (Eur J Med Chem, 2018).
Active and inactive are the calls of the source. The calls are words filed in the database; no cut-off is given here.

Experiments:
HT-29 [1] = assay: Antimigratory activity in human HT-29 cells at 1.25 to 2.5 uM after 24 hrs by transwell assay; format: functional, cell-based
HT-29 [2] = assay: Induction of mitochondrial membrane potential loss in human HT-29 cells at 20 uM measured measured until 24 hrs by Rh123 dye-based flow cytometric analysis; format: functional, cell-based
How it was run: (§1)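 HT-29 cells exposed to 20 µM for different times, stained with Rh123 for 40 min, trypsinised (0.25%), washed three times in PBS; mitochondrial membrane potential read by flow cytometry.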

[3] = target: Carbonic anhydrase 9 (Homo sapiens) (UniProt Q16790); assay: Inhibition of carbonic anhydrase 9 in human HT-29 cells assessed as induction of cellular pH decrease at 10 uM after 3 to 12 hrs by BCECF-AM staining-based flow cytometric analysis; format: cell-based
How it was run: (§2)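 Intracellular pH in HT-29 cells exposed to 10 µM for 0, 3, 12 and 24 h: stained 40 min with BCECF-AM, trypsinised (0.25%), PBS-washed, fluorescence read by flow cytometry.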

HT-29 [4] = assay: Induction of apoptosis in human HT-29 cells assessed as early apoptotic cells at 5 uM after 48 hrs by Annexin V-FITC/propidium iodide staining-based flow cytometric analysis (reference value: 0.07%); format: functional
HT-29 [5] = assay: Growth inhibition of human HT-29 cells pretreated with 5 to 40 uM liproxstatin-1 for 1 hr followed by 10 uM compound addition and measured after 48 hrs by MTT assay
HT-29 [6] = assay: Cell cycle arrest in human HT-29 cells assessed as accumulation at sub-G1 phase at 10 uM up to 48 hrs by RNase/propidium iodide staining-based flow cytometric analysis; format: functional
How it was run: (§3)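 HT-29 cells exposed to 10 µM for different times (up to 72 h); sub-G1 fraction measured by flow cytometry.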

HT-29 [7] = assay: Cell cycle arrest in human HT-29 cells assessed as accumulation at sub-G1 phase at 10 uM after 48 to 72 hrs by RNase/propidium iodide staining-based flow cytometric analysis; format: functional; how it was run: as §3
HT-29 [8] = assay: Induction of mitochondrial membrane potential loss in human HT-29 cells at 20 uM measured after 3 hrs by Rh123 dye-based flow cytometric analysis; format: functional, cell-based; how it was run: as §1
MDA-MB-231 [9] = assay: Cytotoxicity against human MDA-MB-231 cells after 96 hrs under hypoxic condition by MTT assay; format: functional, cell-based; conditions: Homo sapiens, MDA-MB-231, 96 h; read-out: IC50
How it was run: (§4)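 MTT viability assay in HT-29 (high CA IX) and MDA-MB-231 (normal CA IX) cells under normoxic and hypoxic conditions; IC50 values reported.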

HT-29 [10] = assay: Cell cycle arrest in human HT-29 cells assessed as accumulation at G0/G1 phase at 20 uM after 48 hrs by RNase/propidium iodide staining-based flow cytometric analysis (reference value: 70.48%); format: functional
HT-29 [11] = assay: Induction of apoptosis in human HT-29 cells assessed as early apoptotic cells at 2.5 uM after 48 hrs by Annexin V-FITC/propidium iodide staining-based flow cytometric analysis (reference value: 0.07%); format: functional
HT-29 [12] = assay: Cell cycle arrest in human HT-29 cells assessed as accumulation at G0/G1 phase at 10 uM after 48 hrs by RNase/propidium iodide staining-based flow cytometric analysis (reference value: 70.48%); format: functional
HT-29 [13] = assay: Cell cycle arrest in human HT-29 cells assessed as accumulation at sub-G1 phase at 10 uM by RNase/propidium iodide staining-based flow cytometric analysis; format: functional; conditions: TDE = time-dependent effect; how it was run: as §3
HT-29 [14] = assay: Cell cycle arrest in human HT-29 cells assessed as accumulation at G0/G1 phase at 2.5 uM after 48 hrs by RNase/propidium iodide staining-based flow cytometric analysis (reference value: 70.48%); format: functional
HT-29 [15] = assay: Cytotoxicity against human HT-29 cells after 96 hrs under hypoxic condition by MTT assay; format: functional, cell-based; conditions: Homo sapiens, HT-29, 96 h; read-out: IC50; how it was run: as §4
HT-29 [16] = assay: Induction of ferroptosis in human HT-29 cells at 10 uM after 72 hrs by MTT assay; format: functional, cell-based
HT-29 [17] = assay: Induction of morphological changes in human HT-29 cells assessed as reduction in cell number after 96 hrs; format: functional, cell-based
HT-29 [18] = assay: Cytotoxicity against human HT-29 cells after 96 hrs under normoxic condition by MTT assay; format: functional, cell-based; conditions: Homo sapiens, HT-29, 96 h; read-out: IC50; how it was run: as §4
HT-29 [19] = assay: Cell cycle arrest in human HT-29 cells assessed as accumulation at G0/G1 phase at 5 uM after 48 hrs by RNase/propidium iodide staining-based flow cytometric analysis (reference value: 70.48%); format: functional
[20] = target: Carbonic anhydrase 9 (Homo sapiens) (UniProt Q16790); assay: Inhibition of carbonic anhydrase 9 in human HT-29 cells assessed as induction of cellular pH decrease at 10 uM after 24 hrs by BCECF-AM staining-based flow cytometric analysis; format: cell-based; how it was run: as §2
MDA-MB-231 [21] = assay: Cytotoxicity against human MDA-MB-231 cells after 96 hrs under normoxic condition by MTT assay; format: functional, cell-based; conditions: Homo sapiens, MDA-MB-231, 96 h; read-out: IC50; how it was run: as §4
HT-29 [22] = assay: Induction of apoptosis in human HT-29 cells assessed as early apoptotic cells at 10 uM after 48 hrs by Annexin V-FITC/propidium iodide staining-based flow cytometric analysis (reference value: 0.07%); format: functional
HT-29 [23] = assay: Induction of morphological changes in human HT-29 cells assessed as reduction in cell volume after 96 hrs; format: functional, cell-based
HT-29 [24] = assay: Antimigratory activity in human HT-29 cells after 72 hrs by wound healing assay; format: functional, cell-based
How it was run: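 HT-29 cells plated 48 h before scratching; treated with 0, 0.31, 0.63, 1.25, 2.5 and 5 µM under normoxia; wound imaged by inverted microscope at 0 h and 72 h.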

HT-29 [25] = assay: Growth inhibition of human HT-29 cells pretreated with 10 uM liproxstatin-1 for 1 hr followed by 10 uM compound addition and measured after 72 hrs by MTT assay; format: functional, cell-based

Cc1c(Cl)c(=O)oc2cc(OCCn3cc(CO[C@H]4O[C@@H]5O[C@@]6(C)CC[C@H]7[C@H](C)CC[C@@H]([C@H]4C)[C@@]57OO6)nn3)ccc12
Activity (HT-29 [1]): Active | Activity (HT-29 [2]): inactive | inhibition [3]: Active | Activity (HT-29 [4]): 4.8% | growth inhibition (GI) (HT-29 [5]): inactive | Activity (HT-29 [6]): inactive | Activity (HT-29 [7]): <=60% | Activity (HT-29 [8]): Active | IC50 (MDA-MB-231 [9]): 7.51 µM | Activity (HT-29 [10]): 82.22% | Activity (HT-29 [11]): 1.7% | Activity (HT-29 [12]): 75.45% | Activity (HT-29 [13]): Tde | Activity (HT-29 [14]): 72.28% | IC50 (HT-29 [15]): 0.17 µM | Activity (HT-29 [16]): Active | Activity (HT-29 [17]): Dose-dependent effect | IC50 (HT-29 [18]): 1.88 µM | Activity (HT-29 [19]): 76.53% | inhibition [20]: Active | IC50 (MDA-MB-231 [21]): 18.4 µM | Activity (HT-29 [22]): 14.9% | Activity (HT-29 [23]): Dose-dependent effect | Activity (HT-29 [24]): Dose-dependent effect | growth inhibition (GI) (HT-29 [25]): inactive
